Test results published in PubChem BioAssay.
Values without a mark were called inactive.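 How the source made its calls, unless noted: active means NADPH fluorescence slope more negative than the mean of all samples by about 3 SD, 99.7% confidence; inactive means the rest.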

target: Voltage-gated potassium channel subunit beta-2 (Rattus norvegicus) (UniProt P62483); experiment: KvBeta positive modulators, primary screen, biochemical, NADPH fluorescence (AID 623); settings: Recombinant KvBeta, NADPH fluorescence decrease slope, 10 min; at 10 µM; active compounds read low;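 further: fluorescence intensity change per second fitted from 20 to 320 s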
Sequence (P62483 whole entry, looked up): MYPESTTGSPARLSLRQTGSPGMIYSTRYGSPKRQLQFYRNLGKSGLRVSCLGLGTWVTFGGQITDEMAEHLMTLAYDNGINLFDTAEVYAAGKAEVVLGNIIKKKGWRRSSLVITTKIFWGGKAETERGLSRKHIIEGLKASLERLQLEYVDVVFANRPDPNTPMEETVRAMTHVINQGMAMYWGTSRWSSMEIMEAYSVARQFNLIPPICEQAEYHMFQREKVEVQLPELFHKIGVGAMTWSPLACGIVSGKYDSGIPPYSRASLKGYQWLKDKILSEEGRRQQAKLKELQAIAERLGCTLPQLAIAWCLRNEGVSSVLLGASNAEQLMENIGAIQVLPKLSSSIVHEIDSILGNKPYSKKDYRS

| Structure (SMILES) | NADPH fluorescence slope |
| --- | --- |
| Nc1ncc(P(=S)(N2CCOCC2)N2CCOCC2)s1 | -8.8e-05 |
| CCCCc1nc(N2CCNCC2)c(C#N)c2c1CSC(C)(C)C2 | -0.000122 |
| COc1ccc(C(=O)CC2C(=O)N(C)C(=O)N(C)C2=O)cc1 | -4.3e-05 |
| CCc1nc(N2CCNCC2)c(C#N)c2c1CSC(C)(C)C2 | -1.6e-05 |
| COC(=O)c1cncn1C(C)c1ccccc1 (stereo unspecified) | -2.9e-05 |
| CCCN(CC#CCO)CCC | -4.9e-05 |
| OC1(c2ccc(F)cc2)CCNC1 (stereo unspecified) | -0.000119 |
| COc1ccccc1-n1c(O)c(C=NCCCn2ccnc2)c(=O)[nH]c1=O | -4.1e-05 |
| COc1ccc(C2SCC(=O)Nc3c2c(=O)[nH]n3C2CCCCC2)cc1 (stereo unspecified) | -0.000101 |
| CCCNS(=O)(=O)c1ccc(OCC(=O)N2CCN(Cc3ccccc3)CC2)cc1 | -7e-05 |
| CCCCNC(=O)Nc1ccc(C(O)(C(=O)OCC)C(F)(F)F)cc1 (stereo unspecified) | -4.2e-05 |
| CCOC(=O)c1cc(C)n(CCc2cnc[nH]2)c1C | -9.2e-05 |
| CC1CN=C(Nc2ccc(N(C)C)cc2)S1 (stereo unspecified) | -5.1e-05 |
| NCC1(c2ccc3c(c2)OCCO3)CCCC1 | -2.2e-05 |
| CCOC(=O)C1=C(C)OC(N)=C(C(=O)OCC)[C@@]12C(=O)N(CC(N)=O)c1ccccc12 | -5.7e-05 |
| COC(=O)C(O)(c1ccc(NC(=O)c2ccco2)c(OC)c1)C(F)(F)F (stereo unspecified) | -5.3e-05 |
| C=CCOC(=O)C1=C(C)OC(N)=C(C#N)[C@@]12C(=O)N(CC(N)=O)c1ccccc12 | -5.7e-05 |
| C=CCOC(=O)C1=C(C)OC(N)=C(C#N)C12C(=O)N(CN1CCOCC1)c1ccccc12 (stereo unspecified) | 2.9e-05 |
| O=C(CN1CCN(CCO)CC1)Nc1ccc(Cl)cc1C(=O)c1ccccc1 | -0.000121 |

| Structure (SMILES) | NADPH fluorescence slope |
| --- | --- |
| Cc1c(N=Cc2c(O)n(Cc3ccco3)c(=O)[nH]c2=O)c(=O)n(-c2ccccc2)n1C | -0.000124 |
| CN(C)CCOC(=O)c1cn(Cc2ccccc2)c2ccccc12 | -6.8e-05 |
| COC(=O)CC1(Cc2ccccc2)C(=O)NC(=O)NC1=O | -2.7e-05 |
| COc1ccc2c(c1OC)C(=O)OC2c1c(O)n(C2CCCCC2)c(=O)[nH]c1=O (stereo unspecified) | -7.1e-05 |
| Cn1c(O)c(C=NCCCNC2CCCCC2)c(=O)n(C)c1=O | -0.000127 |
| COc1ccc(C2SCC(=O)Nc3c2c(=O)[nH]n3C2CCCCCC2)cc1 (stereo unspecified) | -3e-05 |
| CNC(=O)N(C)c1nnc(C(C)(C)C)s1 | -9.9e-05 |
| CCCC12CN3CN(C1)CC(CCC)(C3)C2O (stereo unspecified) | -0.000119 |
| Nc1c(C(=O)NCc2ccco2)c2nc3ccccc3nc2n1CCN1CCCCC1 | -2.8e-05 |
| OC(c1ccc(F)cc1)C(c1ccccc1)N1CCOCC1 (stereo unspecified) | -3.5e-05 |
| COC(=O)C(c1ccccc1)N1CCCCCC1 (stereo unspecified) | -3.5e-05 |
| CCn1c(O)c(C(=O)CC2NCCc3ccccc32)c(=O)n(CC)c1=S (stereo unspecified) | -1.1e-05 |
| Nc1c(C(=O)NCc2ccco2)c2nc3ccccc3nc2n1Cc1ccc(F)cc1 | -1e-05 |
| COc1ccc(CC[n+]2cc(/N=C(\C)[O-])on2)cc1OC | 6e-06 |
| CCCCNC(=O)Nc1ccc(C(O)(C(=O)OC)C(F)(F)F)cc1 (stereo unspecified) | -4.8e-05 |
| CC1(C)NCCN2C(=O)CSC21 (stereo unspecified) | -5.8e-05 |
| CC1(c2ccccc2)NCCN2C(=O)CSC21 (stereo unspecified) | -6.1e-05 |
| CN1CCc2c(c(N3CCCCC3)nc3n[nH]c(N)c23)C1 | -8.3e-05 |
| CC1(C)C(c2ccccc2)=NC(c2cccnc2)N1O (stereo unspecified) | -6.7e-05 |

target: Alpha-2C adrenergic receptor (Homo sapiens) (UniProt P18825); experiment: modulators of alpha2C/GIRK thallium flux, primary screen, cell-based, HEK293 alpha2C/GIRK1/2 (AID 624;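 active means fluorescence slope after compound addition differing from the mean of all screened samples at 99.7% confidence, in either direction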;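 further: slope of fluorescence ratio to pre-addition baseline per second over 15 to 24 s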); settings: thallium flux BTC fluorescence, at 10 µM, actives lie on both sides
Sequence (P18825 whole entry, looked up): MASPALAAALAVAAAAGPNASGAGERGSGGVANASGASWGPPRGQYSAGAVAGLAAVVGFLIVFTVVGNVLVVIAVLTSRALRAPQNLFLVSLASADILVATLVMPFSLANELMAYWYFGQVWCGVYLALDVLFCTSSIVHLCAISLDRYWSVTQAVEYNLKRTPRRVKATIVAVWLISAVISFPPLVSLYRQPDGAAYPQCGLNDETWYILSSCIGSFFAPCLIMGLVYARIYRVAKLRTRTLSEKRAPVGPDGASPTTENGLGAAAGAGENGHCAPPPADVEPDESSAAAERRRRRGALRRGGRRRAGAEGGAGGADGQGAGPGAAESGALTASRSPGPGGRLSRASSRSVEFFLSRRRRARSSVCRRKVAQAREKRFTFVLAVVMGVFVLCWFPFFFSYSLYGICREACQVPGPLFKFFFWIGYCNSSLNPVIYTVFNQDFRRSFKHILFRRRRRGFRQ

| Structure (SMILES) | slope |
| --- | --- |
| COC(=O)c1cncn1C(C)c1ccccc1 (stereo unspecified) | 0.0055 |
| CCCNS(=O)(=O)c1ccc(OCC(=O)N2CCN(Cc3ccccc3)CC2)cc1 | 0.00533 |
| COC(=O)CC1(Cc2ccccc2)C(=O)NC(=O)NC1=O | 0.00355 |
| COc1ccc(CC[n+]2cc(/N=C(\C)[O-])on2)cc1OC | 0.00583 |
| CC1(C)C(c2ccccc2)=NC(c2cccnc2)N1O (stereo unspecified) | 0.00634 |

target: Muscarinic acetylcholine receptor M4 (Homo sapiens) (UniProt P08173); experiment: compounds altering M4/GIRK thallium flux, either direction, primary screen, M4 allosteric agonist project, cell-based, HEK293 M4/GIRK, BTC-AM (AID 625;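 active means fluorescence slope after compound addition differing from the mean of all tested samples at 99.7% confidence, mostly higher but some lower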;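 further: thallium influx through GIRK channels coupled to M4 in HEK293 cells with BTC-AM dye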); settings: at 10 µM, actives lie on both sides
In short: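 Material: M4/GIRK1/GIRK2 stable HEK293 cell line. Medium: pH 7.3 thallium assay buffer. Dosing: single compound concentration, 10 µM final. Schedule: 1 h dye loading, 2 min kinetic read. Measured by: kinetic fluorescence with BTC-AM dye. Read-out: post-addition slope, 15–24 s, of baseline-normalized fluorescence. Benchmarks: carbachol and DMSO controls.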

Chain of Muscarinic acetylcholine receptor M4 (Homo sapiens) (P08173 whole entry, looked up): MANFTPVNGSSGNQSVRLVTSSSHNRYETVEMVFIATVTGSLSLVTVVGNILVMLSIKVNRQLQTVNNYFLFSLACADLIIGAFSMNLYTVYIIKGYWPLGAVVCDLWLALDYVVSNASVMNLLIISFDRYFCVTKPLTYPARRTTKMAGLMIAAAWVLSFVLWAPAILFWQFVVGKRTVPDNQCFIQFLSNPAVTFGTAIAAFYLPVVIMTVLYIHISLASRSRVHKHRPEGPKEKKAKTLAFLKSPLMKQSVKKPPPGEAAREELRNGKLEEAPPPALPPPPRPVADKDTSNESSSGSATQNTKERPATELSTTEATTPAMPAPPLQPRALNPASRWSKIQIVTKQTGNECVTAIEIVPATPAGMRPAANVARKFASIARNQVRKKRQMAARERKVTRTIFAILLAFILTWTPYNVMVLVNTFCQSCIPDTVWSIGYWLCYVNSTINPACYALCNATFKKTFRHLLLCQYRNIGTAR

| Structure (SMILES) | fluorescence slope |
| --- | --- |
| Nc1ncc(P(=S)(N2CCOCC2)N2CCOCC2)s1 | 0.00503 |
| CCCCc1nc(N2CCNCC2)c(C#N)c2c1CSC(C)(C)C2 | 0.00482 |
| COc1ccc(C(=O)CC2C(=O)N(C)C(=O)N(C)C2=O)cc1 | 0.00539 |
| CCc1nc(N2CCNCC2)c(C#N)c2c1CSC(C)(C)C2 | 0.00552 |
| CCCN(CC#CCO)CCC | 0.00435 |
| OC1(c2ccc(F)cc2)CCNC1 (stereo unspecified) | 0.00482 |
| COc1ccccc1-n1c(O)c(C=NCCCn2ccnc2)c(=O)[nH]c1=O | 0.00527 |
| COc1ccc(C2SCC(=O)Nc3c2c(=O)[nH]n3C2CCCCC2)cc1 (stereo unspecified) | 0.00663 |
| CCCCNC(=O)Nc1ccc(C(O)(C(=O)OCC)C(F)(F)F)cc1 (stereo unspecified) | 0.00537 |
| CCOC(=O)c1cc(C)n(CCc2cnc[nH]2)c1C | 0.00519 |
| CC1CN=C(Nc2ccc(N(C)C)cc2)S1 (stereo unspecified) | 0.00379 |
| NCC1(c2ccc3c(c2)OCCO3)CCCC1 | 0.0056 |
| CCOC(=O)C1=C(C)OC(N)=C(C(=O)OCC)[C@@]12C(=O)N(CC(N)=O)c1ccccc12 | 0.00512 |
| COC(=O)C(O)(c1ccc(NC(=O)c2ccco2)c(OC)c1)C(F)(F)F (stereo unspecified) | 0.00513 |
| C=CCOC(=O)C1=C(C)OC(N)=C(C#N)[C@@]12C(=O)N(CC(N)=O)c1ccccc12 | 0.00506 |
| C=CCOC(=O)C1=C(C)OC(N)=C(C#N)C12C(=O)N(CN1CCOCC1)c1ccccc12 (stereo unspecified) | 0.00467 |
| O=C(CN1CCN(CCO)CC1)Nc1ccc(Cl)cc1C(=O)c1ccccc1 | 0.00435 |

| Structure (SMILES) | fluorescence slope |
| --- | --- |
| Cc1c(N=Cc2c(O)n(Cc3ccco3)c(=O)[nH]c2=O)c(=O)n(-c2ccccc2)n1C | 0.00411 |
| CN(C)CCOC(=O)c1cn(Cc2ccccc2)c2ccccc12 | 0.00681 |
| COc1ccc2c(c1OC)C(=O)OC2c1c(O)n(C2CCCCC2)c(=O)[nH]c1=O (stereo unspecified) | 0.00555 |
| Cn1c(O)c(C=NCCCNC2CCCCC2)c(=O)n(C)c1=O | 0.00413 |
| COc1ccc(C2SCC(=O)Nc3c2c(=O)[nH]n3C2CCCCCC2)cc1 (stereo unspecified) | 0.007 |
| CNC(=O)N(C)c1nnc(C(C)(C)C)s1 | 0.00657 |
| CCCC12CN3CN(C1)CC(CCC)(C3)C2O (stereo unspecified) | 0.00532 |
| Nc1c(C(=O)NCc2ccco2)c2nc3ccccc3nc2n1CCN1CCCCC1 | 0.00537 |
| OC(c1ccc(F)cc1)C(c1ccccc1)N1CCOCC1 (stereo unspecified) | 0.00525 |
| COC(=O)C(c1ccccc1)N1CCCCCC1 (stereo unspecified) | 0.0047 |
| CCn1c(O)c(C(=O)CC2NCCc3ccccc32)c(=O)n(CC)c1=S (stereo unspecified) | 0.00707 |
| Nc1c(C(=O)NCc2ccco2)c2nc3ccccc3nc2n1Cc1ccc(F)cc1 | 0.00698 |
| CCCCNC(=O)Nc1ccc(C(O)(C(=O)OC)C(F)(F)F)cc1 (stereo unspecified) | 0.00513 |
| CC1(C)NCCN2C(=O)CSC21 (stereo unspecified) | 0.00571 |
| CC1(c2ccccc2)NCCN2C(=O)CSC21 (stereo unspecified) | 0.00532 |
| CN1CCc2c(c(N3CCCCC3)nc3n[nH]c(N)c23)C1 | 0.00409 |
